Series [1] deals with Mus musculus. As to the kind of experiment: In vivo antimalarial activity of compound against Plasmodium berghei in mice (Mus musculus) at dose of 12.5 mg/kg treated for 4 days. In kind it is functional. The gist of the method: (§1)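 Peters 4-day suppressive test in female BALB/c mice (18–20 g), five per group. Mice were infected iv with 1 × 10^7 P. berghei ANKA-infected erythrocytes. Drug was given ip daily for four consecutive days. Blood smears were taken on day 5, and % parasitemia suppression was calculated against untreated infected controls. Survival was recorded as days until signs of malaria illness.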

In series [2] the test system is Mus musculus. As to the kind of experiment: In vivo antimalarial activity of compound against Plasmodium berghei in mice (Mus musculus) at dose of 6.25 mg/kg treated for 4 days. In kind it is functional. Put shortly: as §1
The test system of series [3] is Mus musculus. As to the kind of experiment: In vivo antimalarial activity of compound against Plasmodium berghei in mice (Mus musculus) at dose of 3.125 mg/kg treated for 4 days. Type of series: functional. Put shortly: as §1
Series [4] is filed under the species Mus musculus. As to the kind of experiment: Mean survival time taken as number of days before illness due to Plasmodium berghei in untreated mice (Mus musculus). Type of series: functional. Put shortly: (§2)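 Peters' 4-day suppressive test in female BALB/c mice (18-20 g), five per group. Each mouse got 1 × 10^7 P. berghei ANKA-infected erythrocytes iv. Drug was given ip in 0.2 mL daily for 4 consecutive days. Survival time was the number of days before signs of malaria illness, compared with untreated infected controls.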

Series [5] relates to Mus musculus. As to the kind of experiment: Mean survival time taken as number of days before illness due to Plasmodium berghei when mice (Mus musculus) treated with 25 mg/kg dose for 4 days. Type of series: functional. Put shortly:
as §2

Series [6] concerns Mus musculus. As to the kind of experiment: Mean survival time taken as number of days before illness due to Plasmodium berghei when mice (Mus musculus) treated with 12.5 mg/kg dose for 4 days. Type of series: functional. Put shortly:
as §2

Series [7] relates to Mus musculus. As to the kind of experiment: Mean survival time taken as number of days before illness due to Plasmodium berghei when mice (Mus musculus) treated with 6.25 mg/kg dose for 4 days. Type of series: functional. Put shortly:
as §2

Series [8] relates to Mus musculus. As to the kind of experiment: Mean survival time taken as number of days before illness due to Plasmodium berghei when mice (Mus musculus) treated with 3.125 mg/kg dose for 4 days. In kind it is functional. Put shortly: as §2
A further series relates to MAC15A. The series can be described thus: Ratio of cytotoxic to that of antiplasmodial activity was determined. In kind it is functional, Mus musculus.
Series [9] in a line: Ionization constant for the compound. In kind it is physicochemical.
Series [10] deals with T1, Histidine-rich protein PFHRP-II (Plasmodium falciparum) (UniProt P05227).
T1 sequence (whole entry): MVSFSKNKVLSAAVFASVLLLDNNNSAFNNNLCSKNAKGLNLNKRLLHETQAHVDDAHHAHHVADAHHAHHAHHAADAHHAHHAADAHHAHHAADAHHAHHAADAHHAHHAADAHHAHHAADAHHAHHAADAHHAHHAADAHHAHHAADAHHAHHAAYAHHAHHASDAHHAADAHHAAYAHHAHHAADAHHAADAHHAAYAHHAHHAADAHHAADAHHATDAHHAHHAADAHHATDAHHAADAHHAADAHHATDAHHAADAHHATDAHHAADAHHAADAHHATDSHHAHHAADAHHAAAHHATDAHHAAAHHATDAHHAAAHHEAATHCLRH
The series can be described thus: Antiplasmodial activity as IC50 against Beta-hematin formation. In kind it is functional. Put shortly:
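β-Hematin inhibition (BHIA) assay: hemin (0.4 µmol/well) in DMSO with compound at 0.25–2 (or 4) molar equivalents to hemin, in triplicate. Final DMSO was 25%. Formation started with 8 M acetate buffer pH 5.0, then 37 °C for 18 h. The centrifuged pellet was dissolved in 0.1 M NaOH and read at 405 nm. BHIA50 is the drug equivalents relative to hemin giving 50% inhibition.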

The subject of series [11] is Plasmodium falciparum. The series can be described thus: […] accumulation into acidic parasitic food vacuole (pH=5.5) relative to Cryptolepine. Type of series: functional. The gist of the method: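 Calculated from each compound's spectrophotometric pKa via a pH-trapping equation, assuming food-vacuole pH 5.5 and external pH 7.4. The result is expressed relative to cryptolepine's ratio. pKa came from UV spectra (0.05 mg mL-1) in at least seven buffers of pH 5.8–13.0, plus 0.1 M NaOH and 0.1 M HCl. pKa was taken as the midpoint of the λmax absorbance plot. Two experiments per compound.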

The test system of series [12] is Mus musculus. As to the kind of experiment: In vivo antimalarial activity of compound against Plasmodium berghei was determined as suppression of parasitemia in mice (Mus musculus) at 25 mg/kg treated for 4 days. Type of series: functional. The gist of the method:
as §1

The subject of series [13] is Mus musculus. As to the kind of experiment: In vivo antimalarial activity of compound against Plasmodium berghei was determined as suppression of parasitemia in mice (Mus musculus) at 12.5 mg/kg treated for 4 days. In kind it is functional. Put shortly:
as §1

Series [14] deals with Mus musculus. As to the kind of experiment: In vivo antimalarial activity of compound against Plasmodium berghei was determined as suppression of parasitemia in mice (Mus musculus) at 6.25 mg/kg treated for 4 days. In kind it is functional. The gist of the method: as §1
In series [15] the test system is Mus musculus. The series can be described thus: In vivo antimalarial activity of compound against Plasmodium berghei was determined as suppression of parasitemia in mice (Mus musculus) at 3.125 mg/kg treated for 4 days. In kind it is functional. Put shortly:
as §1

For series [16], the system named is Plasmodium falciparum. As to the kind of experiment: […] accumulation into acidic parasitic food vacuole at pH=5.5. In kind it is functional.
In series [17] the test system is Mus musculus. The series can be described thus: In vivo antimalarial activity of compound against Plasmodium berghei in mice (Mus musculus) at dose of 25 mg/kg treated for 4 days. In kind it is functional. Put shortly: as §1
The subject of series [18] is Mus musculus. The series can be described thus: In vivo antimalarial activity of compound against Plasmodium berghei in mice (Mus musculus) at dose of 10 mg/kg treated for 4 days. Type of series: functional.
The subject of series [19] is Mus musculus. The series can be described thus: Mean survival time taken as number of days before illness due to Plasmodium berghei when mice (Mus musculus) treated with 10 mg/kg dose for 4 days; g=mice (Mus musculus) survived the test. In kind it is functional, organism-based. Set-up: dose 10 mg/kg. Put shortly:
as §2

Series [20] deals with Mus musculus. As to the kind of experiment: In vivo antimalarial activity of compound against Plasmodium berghei was determined as suppression of parasitaemia in mice (Mus musculus) at 10 mg/kg treated for 4 days. In kind it is functional.

Structures are written as SMILES.

For orientation: pKa means the pH at which an ionisable group is half protonated. Read a low pKa as a group that gives up its proton readily.

Regarding `C[n+]1c2ccc(Br)cc2cc2[nH]c3ccc(Br)cc3c21.[Cl-]`, the Parasitemia with Mus musculus [1] is 3.55%; in the series on Mus musculus [2] it was 7.67%; in the series with Mus musculus [3], 12.1%; with Mus musculus [17] it was 1.24%. Also, the Mean survival time in the series filed under Mus musculus [4] worked out at 10 days; in the series on Mus musculus [5], 15 days; in the series on Mus musculus [6] it was 11.8 days; in the series on Mus musculus [7], 11.6 days; in the series with Mus musculus [8], 10 days. The figures for the Ratio in the series with MAC15A and with Plasmodium falciparum [11] were 123 and 0.99, respectively. This molecule also came in with a pKa in series [9] of 9.1. Also, the BHIA50 in series [10] stood at 1.53. For the same molecule, the Suppression of parasitemia came to 91.4% in the series with Mus musculus [12], 75.4% in the series with Mus musculus [13], 46.7% in the series with Mus musculus [14] and 15.9% in the series on Mus musculus [15]. In addition, the Vascular accumulation ratio in the series on Plasmodium falciparum [16] was found to be 77.9.

The molecule `CCN(CC)CCCC(C)Nc1ccnc2cc(Cl)ccc12.O=P(O)(O)O.O=P(O)(O)O` (stereo not drawn) [CHLOROQUINE PHOSPHATE] yielded a Parasitemia in the series with Mus musculus [18] of 0%. Besides, the Mean survival time in the series filed under Mus musculus [4] is 8.56 days; with Mus musculus [19] it was “Mice survived”. Besides, in series [10], the BHIA50 came out at 1.44. This molecule also returned a Suppression of parasitemia in the series with Mus musculus [20] of 100%.

Values taken from ChEMBL document CHEMBL1143585, “Synthesis of some cryptolepine analogues, assessment of their antimalarial and cytotoxic activities, and consideration of their antimalarial mode of action” (J Med Chem, 2005).
